Results published in ChEMBL document CHEMBL4184338, “In Vitro and In Vivo Demonstration of Human-Ovarian-Cancer Necrosis through a Water-Soluble and Near-Infrared-Absorbing Chlorin” (J Med Chem, 2018).
Converted amounts (≈) assume the structure as drawn. One block for each compound: values may come before it. The source made the active and inactive calls. No cut-off for these calls is given here.

How the values were obtained:
SK-OV-3 [1] = experiment: Induction of necrosis in human SKOV3 cells at 20 uM in absence of light by propidium iodide staining-based flow cytometric method (reference value: 7.03%); format: cell-based; details: sk-ov-3, 20 µM
In short: (§1)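 Unfixed SKOV-3 cells given 20 μM compound, with or without light (600-720 nm, 200 J/cm2). Harvested, PBS-washed, stained with propidium iodide (10 μg/mL) for 20 min. PI-positive membrane-damaged fraction measured by flow cytometry.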

Mus musculus [2] = experiment: Toxicity in FoxN1 nude mouse xenografted with human SKOV3 cells assessed as effect on heart morphology at 20 mg/kg, iv measured on day 14 in presence of 100 J/cm'2 light by hematoxylin-and-eosin staining-based assay; format: organism-based; details: in vivo
In short: (§2)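 3-4 million SKOV-3 cells injected subcutaneously into the flank of 6-8 week old FoxN1 nude mice (20-25 g). At tumour volumes of about 100-150 mm3, randomised into four groups of six: untreated, light only, compound only, and compound plus light. Compound given iv at 20 mg/Kg in physiological saline. Irradiation 24 h later at 100 J/cm2, 100 mW/cm2, 600-750 nm source, under ip ketamine (60 mg/Kg)/xylazine (8 mg/Kg). Tumour volume by calipers, V=LW2/2, followed over two weeks. Tissues processed for H&E histology.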

Mus musculus [3] = experiment: Toxicity in FoxN1 nude mouse xenografted with human SKOV3 cells assessed as effect on lung morphology at 20 mg/kg, iv measured on day 14 in presence of 100 J/cm'2 light by hematoxylin-and-eosin staining-based assay; format: organism-based; details: in vivo; in short: as §2
[4] = Drug uptake in mitochondria of human SKOV3 cells at 20 uM after 1 hr in presence of 200 J/cm'2 light by MitoTracker Red probe/Hoechst 33342 staining-based confocal microscopic method; format: ADME; details: sk-ov-3, 1 h
SK-OV-3 [5] = experiment: Disruption of mitochondrial membrane potential in human SKOV3 cells at 20 uM in presence of 200 J/cm'2 light by MitoTracker Red probe/Hoechst 33342 staining-based confocal microscopic method; format: functional, cell-based
In short: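 Control SKOV-3 cells and cells after photodynamic treatment (20 μM compound, 600-720 nm, 200 J/cm2) loaded with 200 nM MitoTracker Red CMXRos, 30 min at 37 °C. Formaldehyde-fixed, nuclear counterstain, confocal microscopy.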

SK-OV-3 [6] = experiment: Phototoxicity in human SKOV3 cells assessed as alteration in cell morphology in presence of 200 J/cm'2 light by phase-contrast microscopic method; format: functional, cell-based
In short: (§3)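 SKOV-3 cells given compound, kept dark or irradiated (200 J/cm2, 50 mW/cm2). Morphology examined by phase-contrast microscopy (100X).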

SK-OV-3 [7] = experiment: Induction of necrosis in human SKOV3 cells at 20 uM in presence of 200 J/cm'2 light by propidium iodide staining-based flow cytometric method (reference value: 7.45%); format: functional; in short: as §1
SK-OV-3 [8] = experiment: Antitumor activity against human SKOV3 cells xenografted in FoxN1 nude mouse assessed as disappearance of scar at site of tumor at 20 mg/kg, iv measured up to day 14 in presence of 100 J/cm'2 light; format: functional, organism-based; in short: as §2
Mus musculus [9] = experiment: Toxicity in FoxN1 nude mouse xenografted with human SKOV3 cells assessed as effect on skin around peritumoral area at 20 mg/kg, iv measured up to day 14 in presence of 100 J/cm'2 light; format: organism-based; details: in vivo; in short: as §2
SK-OV-3 [10] = experiment: Induction of reactive oxygen species formation in human SKOV3 cells at 20 uM in presence of 200 J/cm'2 light by CM-H2DCFDA probe-based confocal microscopic method; format: functional, cell-based
SK-OV-3 [11] = experiment: Cell cycle arrest in human SKOV3 cells assessed as accumulation at sub-G1 phase at 20 uM after 24 hrs in presence of 200 J/cm'2 light by propidium iodide staining-based flow cytometric method (reference value: 7%); format: functional
[12] = Solubility in 25% aqueous ethanolic medium at 25 degC after 24 hrs by UV-VIS spectrometric method; format: physicochemical
SK-OV-3 [13] = experiment: Phototoxicity against human SKOV3 cells assessed as decrease in cell viability after 24 hrs in presence of 200 J/cm'2 light by MTT assay; format: functional, cell-based
In short: (§4)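 Cell lines given varied compound concentrations, then irradiated (600-750 nm source, 200 J/cm2 at 50 mW/cm2) or kept dark. Viability by MTT at 24 h after treatment; IC50 from the dose-response. Three independent experiments averaged.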

[14] = Drug uptake in fibrous tissue cells of FoxN1 nude mouse xenografted with human SKOV3 cells at 20 mg/kg administered intratumorally measured at 12 hrs by fluorescence microscopic method; format: ADME, organism-based; details: in vivo, other
In short: (§5)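 Compound injected intratumorally into SKOV-3 xenograft-bearing nude mice. Tumours biopsied 12 h after administration, then sectioned. Sections DAPI-counterstained and examined for red compound fluorescence by fluorescence microscopy.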

Homo sapiens [15] = organism: Homo sapiens; experiment: Disruption of F-actin organization in human SKOV3 cells at 20 uM in presence of 200 J/cm'2 light by TRITC labeled phalloidin/DAPI staining-based confocal microscopic method; format: cell-based
In short: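 SKOV-3 cells on coverslips: untreated, 20 μM compound in the dark, or 20 μM compound plus irradiation (600-720 nm, 200 J/cm2). Fixed in 4% paraformaldehyde/PBS, permeabilised with 0.1% Triton X-100, stained with TRITC-phalloidin (1:50, 1 h). DAPI counterstain, confocal imaging.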

MCF7 = experiment: Phototoxicity against human MCF7 cells assessed as decrease in cell viability after 24 hrs in presence of 200 J/cm'2 light by MTT assay; format: functional, cell-based; details: MCF7, light or radiation study; in short: as §4
SK-OV-3 [16] = experiment: Antitumor activity against human SKOV3 cells xenografted in FoxN1 nude mouse assessed as elimination of neoplastic cells in tumor at 20 mg/kg, iv measured on day 14 in presence of 100 J/cm'2 light by hematoxylin-and-eosin staining-based assay; format: functional, organism-based; in short: as §2
[17] = Drug uptake in human SKOV3 cells at 20 uM after 1 hr in presence of 200 J/cm'2 light by Hoechst 33342 staining-based confocal microscopic method; format: ADME, cell-based; details: sk-ov-3, 1 h
In short: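 SKOV-3 cells on chambered glass slides incubated with 20 μM compound for 1 h. Rinsed with PBS, stained with Hoechst 33342 (1 μg/mL), imaged by confocal microscopy.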

Mus musculus [18] = experiment: Toxicity in FoxN1 nude mouse xenografted with human SKOV3 cells assessed as effect on spleen morphology at 20 mg/kg, iv measured on day 14 in presence of 100 J/cm'2 light by hematoxylin-and-eosin staining-based assay; format: organism-based; details: in vivo; in short: as §2
[19] = Drug uptake in stromal cells of FoxN1 nude mouse xenografted with human SKOV3 cells at 20 mg/kg administered intratumorally measured at 12 hrs by fluorescence microscopic method; format: ADME, organism-based; details: in vivo, other; in short: as §5
MDA-MB-231 = experiment: Phototoxicity against human MDA-MB-231 cells assessed as decrease in cell viability after 24 hrs in presence of 200 J/cm'2 light by MTT assay; format: functional, cell-based; details: MDA-MB-231, light or radiation study; in short: as §4
[20] = Dark toxicity in human SKOV3 cells assessed as alteration in cell morphology by phase-contrast microscopic method; format: cell-based; details: sk-ov-3; in short: as §3
[21] = Photostability of compound; format: physicochemical
[22] = Induction of singlet oxygen generation in methanol at 3 uM in presence of light by DPBF-based chemical trapping method; format: functional
SK-OV-3 [23] = experiment: Cell cycle arrest in human SKOV3 cells assessed as accumulation at sub-G1 phase at 20 uM after 12 hrs in absence of light by propidium iodide staining-based flow cytometric method (reference value: 2.2%); details: sk-ov-3, 12 h
IMR-32 = experiment: Phototoxicity against human IMR32 cells assessed as decrease in cell viability after 24 hrs in presence of 200 J/cm'2 light by MTT assay; format: functional, cell-based; details: IMR-32, light or radiation study; in short: as §4
Mus musculus [24] = experiment: Toxicity in FoxN1 nude mouse xenografted with human SKOV3 cells assessed as effect on kidney morphology at 20 mg/kg, iv measured on day 14 in presence of 100 J/cm'2 light by hematoxylin-and-eosin staining-based assay; format: organism-based; details: in vivo; in short: as §2
SK-OV-3 [25] = experiment: Induction of reactive oxygen species formation in human SKOV3 cells at 20 uM in presence of 200 J/cm'2 light by CM-H2DCFDA probe-based flow cytometric method (reference value: <1%); format: functional
SK-OV-3 [26] = experiment: Induction of reactive oxygen species formation in human SKOV3 cells at 20 uM in absence of light by CM-H2DCFDA probe-based confocal microscopic method; format: cell-based; details: sk-ov-3, 20 µM
SK-OV-3 [27] = experiment: Cell cycle arrest in human SKOV3 cells assessed as accumulation at sub-G1 phase at 20 uM after 12 hrs in presence of 200 J/cm'2 light by propidium iodide staining-based flow cytometric method (reference value: 7%); format: functional
SK-OV-3 [28] = experiment: Antitumor activity against human SKOV3 cells xenografted in FoxN1 nude mouse assessed as decrease in tumor volume at 20 mg/kg, iv measured up to day 14 in presence of 100 J/cm'2 light; format: functional, organism-based; in short: as §2
Mus musculus [29] = experiment: Toxicity in FoxN1 nude mouse xenografted with human SKOV3 cells assessed as effect on liver morphology at 20 mg/kg, iv measured on day 14 in presence of 100 J/cm'2 light by hematoxylin-and-eosin staining-based assay; format: organism-based; details: in vivo; in short: as §2
[30] = Drug uptake in neoplastic tumor of FoxN1 nude mouse xenografted with human SKOV3 cells at 20 mg/kg administered intratumorally measured at 12 hrs by fluorescence microscopic method; format: ADME, organism-based, Neoplasm; details: in vivo, other; in short: as §5
Homo sapiens [31] = organism: Homo sapiens; experiment: Binding affinity to F-actin in human SKOV3 cells at 20 uM after 1 hr in presence of 200 J/cm'2 light by TRITC labeled phalloidin/DAPI staining-based confocal microscopic method

Drug uptake [4]: Active | solubility at 24 h [12]: 3640 µM (≈ 2710 µg/mL) | Drug uptake [14]: Not Active | Drug uptake [17]: Active | Drug uptake [19]: Not Active | Stability [21]: Stable | Activity (SK-OV-3 [23]): 1% | Drug uptake [30]: Active
Compound: Oc1ccc(-c2c3nc(c(-c4ccc(O)c(O)c4)c4ccc([nH]4)c(-c4ccc(O)c(O)c4)c4nc(c(-c5ccc(O)c(O)c5)c5ccc2[nH]5)CC4)C=C3)cc1O
Activity (SK-OV-3 [1]): 8.98% | Activity (Mus musculus [2]): Non-Toxic | Activity (Mus musculus [3]): Non-Toxic | Activity (SK-OV-3 [5]): Active | Activity (SK-OV-3 [6]): Active | Activity (SK-OV-3 [7]): 79.48% | Activity (SK-OV-3 [8]): Active | Activity (Mus musculus [9]): Non-Toxic | Activity (SK-OV-3 [10]): Active | Activity (SK-OV-3 [11]): 76.7% | Activity (SK-OV-3 [13]): Dose-dependent effect | IC50 (SK-OV-3 [13]; SK-OV-3, light or radiation study): 11.2 µM | Activity (Homo sapiens [15]): Active | IC50 (MCF7): 4.4 µM | Activity (SK-OV-3 [16]): Active | Activity (Mus musculus [18]): Non-Toxic | IC50 (MDA-MB-231): 6.1 µM | Activity [20]: Non-Toxic | Activity [22]: 80% | IC50 (IMR-32): 3.5 µM | Activity (Mus musculus [24]): Non-Toxic | Activity (SK-OV-3 [25]): 73% | Activity (SK-OV-3 [26]): Non-Toxic | Activity (SK-OV-3 [27]): 59.6% | Activity (SK-OV-3 [28]): Active | Activity (Mus musculus [29]): Non-Toxic | Activity (Homo sapiens [31]): Active

solubility at 24 h [12]: 600 µM (≈ 408 µg/mL)
Compound: Oc1cccc(-c2c3nc(c(-c4cccc(O)c4)c4ccc([nH]4)c(-c4cccc(O)c4)c4nc(c(-c5cccc(O)c5)c5ccc2[nH]5)CC4)C=C3)c1 [TEMOPORFIN]
